Assay outcomes from PubChem BioAssay.
The list is not random: actives were taken first. Their share in the collection is about 1.9%.
TbMetRS inhib = blocks T. brucei methionyl-tRNA synthetase activity. 360,000 tested, 0.4% active. inhibition, % at 11.9 µM. purified T. brucei MetRS, ATP depletion, Kinase-Glo luminescence;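 active means inhibition above a per-plate cutoff of the control wells' mean inhibition plus 3 SD, cut at about 5.5% in these data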;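 further: 0% = DMSO wells median and 100% = median of wells with control inhibitor compound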
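Assay system: T. brucei methionyl-tRNA synthetase, purified | Medium: HEPES buffer with MgCl2, KCl, DTT, spermine, BSA, pyrophosphatase | Compound: 11.9 µM single point | Incubation: 15 min enzyme-compound preincubation, 2 h reaction, 10 min detection, 25 °C | Measured by: Kinase-Glo luciferase luminescence reporting remaining unconsumed ATP | Measure: % inhibition normalized to control-well medians | Replication: Singlicate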
sPLA2-III inh = Blocks human group III sPLA2 activity | AID 743126 | inhibition, % at 12.2 µM | QFRET BODIPY PC-A2 liposome hydrolysis, fluorescence | 370,000 tested, 0.56% active;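 active means inhibition above mean plus 3 SD of compounds lying within the high and low control bounds, cut at about 19% in these data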;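 further: 0% = median of test compound wells and 100% = no enzyme DMSO wells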
PLC-beta3 inh = blocks human PLC-beta3 enzyme activity. Q01970. Purified PLC-beta3, fluorogenic substrate, fluorescence. inhibition, % at 12.2 µM. 370,000 tested, 0.18% active. AID 720704; in the data active means inhibition above about 11%;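 further: 0% = median of compound wells on plate and 100% = full blocker control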
DAGLB inhibitor = diacylglycerol lipase beta (human) inhibition; Q8NCG7; HEK293T DAGLB membrane lysate, EnzChek fluorogenic substrate; inhibition, % at 5.17 µM; 340,000 tested, 0.059% active; AID 504411; in the data active means inhibition above about 34%;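 further: 0% = enzyme with vehicle and 100% = wells lacking enzyme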
PLCg1 inh = PLC-gamma1 (human) inhibition, primary screen. inhibition, % at 12.2 µM. AID 720700. purified PLC-gamma1, fluorogenic substrate, fluorescence. P19174. 370,000 tested, 0.84% active; in the data active means inhibition above about 9.5%
Numbers without * were called inactive.

COC(=O)Cn1c2ccccc2c2nc(=O)cc(C)n21 was read as TbMetRS inhib -0.4, sPLA2-III inh -2.8, PLC-beta3 inh 1.5, DAGLB inhibitor -3.4 and PLCg1 inh 1.0.
`COc1ccc(/C=C/c2c(-c3ccc(OC)cc3)sc3ccc(N4CCOCC4)cc23)cc1` gave TbMetRS inhib -0.2 and DAGLB inhibitor -4.7.
Screening CCN1CCN(CC(=O)Nc2cc(S(=O)(=O)N(CC)c3ccccc3)ccc2Cl)CC1 returned TbMetRS inhib -0.2, sPLA2-III inh -22.6, PLC-beta3 inh 3.2, DAGLB inhibitor -0.3 and PLCg1 inh 9.5*.
`CCOc1ccc(-c2cc(C(C)=O)c3n(c2=O)CCC3)cc1` gave sPLA2-III inh 4.1, PLC-beta3 inh -32.2 and PLCg1 inh -28.1.
`CCCC1CCC2(CCCN2CCOC(=O)Nc2ccccc2C)CC1` (stereo not given) gave sPLA2-III inh -7.2, PLC-beta3 inh -3.0 and PLCg1 inh 0.3.
`COCCN=c1scc(-c2cccs2)n1/N=C/c1ccc(O)c(O)c1O` gave TbMetRS inhib -0.2, sPLA2-III inh 41.5*, PLC-beta3 inh -21.8, DAGLB inhibitor 16.1 and PLCg1 inh -20.4.
For CCCCCN1CCCCC(NC(=O)c2cccc(C(F)(F)F)c2)C1=O (stereo not given) the results were sPLA2-III inh 5.1, PLC-beta3 inh 0.1 and PLCg1 inh -1.9.
Cc1ccccc1NC(=O)Cc1nc(COC(=O)COc2cccc(C)c2C)cs1 was read as TbMetRS inhib -0.3, sPLA2-III inh -67.6, PLC-beta3 inh -10.5, DAGLB inhibitor -3.6 and PLCg1 inh 11.7*.
For Cc1ccc(C(=O)NC(NC(=O)c2ccc(C)cc2)C(Cl)Cl)cc1 the results were TbMetRS inhib -0.5, sPLA2-III inh 3.7, PLC-beta3 inh 0.2, DAGLB inhibitor -0.6 and PLCg1 inh 5.7.
For N#Cc1c(NCCN)nc(NCc2ccccc2)c2c1CCN(Cc1ccccc1)C2 the results were TbMetRS inhib 18.8* and DAGLB inhibitor 5.6.
CCCn1nc([N+](=O)[O-])c(C(C#N)c2nc3ccccc3s2)c(Cl)c1=O (stereo not given) was read as TbMetRS inhib -1.3, sPLA2-III inh -16.2, PLC-beta3 inh -1.9, DAGLB inhibitor 67.5* and PLCg1 inh 3.0.
Screening Cc1onc(-c2ccccc2)c1C(=O)Nc1ccccc1N1CCOCC1 returned TbMetRS inhib 0.2, sPLA2-III inh -4.5, PLC-beta3 inh 2.4, DAGLB inhibitor -2.2 and PLCg1 inh 12.7*.
O=C(CC(c1ccccc1)c1ccccc1)Nc1ccc(Cl)cn1 was read as TbMetRS inhib -0.2, sPLA2-III inh -5.5, PLC-beta3 inh 2.7, DAGLB inhibitor -5.0 and PLCg1 inh 9.6*.
`Cc1cc2c(c(=O)o1)[C@@]1(C(=O)N(C)c3ccccc31)C1=C(CCC1=O)O2` gave sPLA2-III inh 11.9, PLC-beta3 inh -1.0 and PLCg1 inh 1.9.
For COC(=O)C1=C(C)N(Cc2ccccc2C(F)(F)F)C(=NCc2ccc3c(c2)OCO3)NC1c1ccccc1C(F)(F)F (stereo not given) the results were sPLA2-III inh 2.4, PLC-beta3 inh 10.8* and PLCg1 inh 3.8.
`Nc1nc(Cl)cc(N2CCC(c3cc(-c4ccc(Cl)cc4Cl)n[nH]3)CC2)n1` gave TbMetRS inhib 21.0*, sPLA2-III inh -34.5, PLC-beta3 inh 3.5, DAGLB inhibitor -0.3 and PLCg1 inh 6.2.
Screening Cc1ccc(C2(c3ccc(C)cc3)CC2C(=O)Nc2ccc([N+](=O)[O-])cc2O)cc1 (stereo not given) returned TbMetRS inhib -0.5, sPLA2-III inh -6.3, PLC-beta3 inh 12.5*, DAGLB inhibitor -4.2 and PLCg1 inh 8.8.
Screening COCC1CCN(C(=O)CCc2nnc(C3(c4ccc(Cl)cc4)CCC3)o2)CC1 returned TbMetRS inhib -0.8, sPLA2-III inh 4.3, PLC-beta3 inh 2.0, DAGLB inhibitor -7.5 and PLCg1 inh 11.6*.
`CCCCCCCCN1C(=O)[C@@H](CC(=O)NCc2cccc(C(F)(F)F)c2)C[C@@]2(C(=O)OC)C1=C[C@H](COCc1ccccc1)O[C@@H]2C` gave sPLA2-III inh -11.1, PLC-beta3 inh -0.7 and PLCg1 inh 2.3.
Screening Nc1n[nH]c(N)c1N=Nc1ccccc1F returned TbMetRS inhib -0.5, sPLA2-III inh -3.8, PLC-beta3 inh 2.8, DAGLB inhibitor 2.2 and PLCg1 inh 5.6.
COc1ccc(C(=O)NCc2nnc(SCC(=O)Nc3cc(OC)ccc3OC)o2)cc1 was read as TbMetRS inhib 0.1, sPLA2-III inh -2.0, PLC-beta3 inh -2.2, DAGLB inhibitor -1.3 and PLCg1 inh 2.9.
For COC(=O)C1=C(C)N(Cc2cccc(C(F)(F)F)c2)C(=NCc2cc(OC)c(OC)c(OC)c2)NC1c1cccc(F)c1 (stereo not given) the results were sPLA2-III inh -17.0, PLC-beta3 inh -0.6 and PLCg1 inh 1.2.
For Cc1ccc(C)c(NC(=O)NNC(=O)c2cc3occc3[nH]2)c1 the results were TbMetRS inhib 4.1, sPLA2-III inh 6.0, PLC-beta3 inh -31.7, DAGLB inhibitor -2.6 and PLCg1 inh -14.8.
Screening O=C(CNC(=O)c1ccc2c(c1)OCO2)N/N=C/c1cccc([N+](=O)[O-])c1 returned TbMetRS inhib -0.6, sPLA2-III inh 3.8, PLC-beta3 inh 2.1, DAGLB inhibitor -0.5 and PLCg1 inh 0.7.
Screening O=C(OCc1ccccc1)N(CCCCN(CCCNCc1ccccc1)C(=O)OCc1ccccc1)CCCNCc1ccccc1 returned TbMetRS inhib 0.0, sPLA2-III inh -26.5, PLC-beta3 inh 4.5, DAGLB inhibitor 3.5 and PLCg1 inh 10.0*.
Screening CC1C(O)=C(c2nc3ccccc3[nH]2)C(=N)N1c1ccccc1 (stereo not given) returned TbMetRS inhib 0.1, sPLA2-III inh 23.2*, PLC-beta3 inh -32.9, DAGLB inhibitor 3.9 and PLCg1 inh -24.0.
For O=C(CN(Cc1ccco1)C(=O)c1ccccc1)Nc1ccc(Cl)c(Cl)c1 the results were TbMetRS inhib 5.8*, sPLA2-III inh -36.4, PLC-beta3 inh -0.7, DAGLB inhibitor -7.6 and PLCg1 inh 0.9.
For CCc1ccc(C(=O)/C=C2\Sc3ccccc3NC2=O)cc1 the results were TbMetRS inhib -0.5, sPLA2-III inh 41.0*, PLC-beta3 inh 0.0, DAGLB inhibitor 3.0 and PLCg1 inh 0.6.
O=C(NC1CCCC1)C1(C(=O)C2CC2)CC(c2ccccc2C(F)(F)F)=NO1 (stereo not given) was read as sPLA2-III inh 11.9, PLC-beta3 inh 0.2 and PLCg1 inh 6.5.
Screening CC1=NNC(=O)/C1=C\c1cn(-c2ccccc2)nc1-c1ccccc1 returned TbMetRS inhib 0.1, sPLA2-III inh -12.6, PLC-beta3 inh 2.9, DAGLB inhibitor 9.1 and PLCg1 inh 10.0*.
Screening CC(=O)Nc1cc(OC(C)=O)c2nonc2c1OC(C)=O returned TbMetRS inhib 28.3*, sPLA2-III inh 7.3, PLC-beta3 inh -89.5, DAGLB inhibitor -21.5 and PLCg1 inh -32.5.
